According to ChEMBL document CHEMBL3045276, “Synthesis and biological activity of some novel trifluoromethyl-substituted 1,2,4-triazole and bis(1,2,4-triazole) Mannich bases containing piperazine rings” (2010):

What was measured:
Type in all cases: functional
[1] = system: Echinochloa crus-galli; experiment: Herbicidal activity against Echinochloa crus-galli (barnyard grass) assessed as inhibition of seedling growth at 10 ug/mL at 28 degC
Method in brief: (§1)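 Ten barnyardgrass seeds placed in cup over glass beads and filter paper holding 5 mL aqueous test solution (emulsified if needed); germinated 65 h at 28 ± 1 °C under light. Mean above-ground seedling height per cup measured; inhibition percentage derived.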

[2] = system: Brassica rapa subsp. oleifera; experiment: Herbicidal activity against Brassica rapa subsp. oleifera assessed as inhibition of root growth at 10 ug/mL at 28 degC
Method in brief: (§2)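 Rape seeds soaked 4 h in distilled water, then 15 per 6 cm dish on filter paper wetted with 2 mL aqueous test solution (emulsified if needed); germinated 65 h at 28 ± 1 °C in darkness. Mean length of 10 roots per dish measured; percentage inhibition calculated against distilled-water check.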

[3] = system: Corynespora cassiicola; experiment: Fungicidal activity against Corynespora cassiicola in cucumber plant two seed leaves stage assessed as control efficacy from disease indices at 500 ug/mL at 18 to 30 degC and above 80%RH relative to control; conditions: read-out: GI
Method in brief: (§3)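 Cucumber seeds germinated (soaked 2 h in water at 50 °C, kept moist 24 h at 28 °C) and grown in 1:1 vermiculite/peat; two-seed-leaf plants sprayed at 500 μg/mL, then inoculated 2 h later by spraying conidial (C. cassiicola, A. citrullina, P. cubensis), bacterial (P. syringae) or mycelial (S. sclerotiorum) suspension. Held 18-30 °C, >80% RH; four repeats; control efficacy = (CK−PT)/CK×100 from disease indices once untreated plants fully symptomatic.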

[4] = system: Sclerotinia sclerotiorum; experiment: Fungicidal activity against Sclerotinia sclerotiorum in cucumber plant two seed leaves stage assessed as control efficacy from disease indices at 500 ug/mL at 18 to 30 degC and above 80%RH relative to control; conditions: read-out: GI; method in brief: as §3
[5] = system: Ascochyta; experiment: Fungicidal activity against Ascochyta […] in cucumber plant two seed leaves stage assessed as control efficacy from disease indices at 500 ug/mL at 18 to 30 degC and above 80%RH relative to control; conditions: read-out: GI; method in brief: as §3
[6] = system: Pseudoperonospora cubensis; experiment: Fungicidal activity against Pseudoperonospora cubensis in cucumber plant two seed leaves stage assessed as control efficacy from disease indices at 500 ug/mL at 18 to 30 degC and above 80%RH relative to control; conditions: read-out: GI; method in brief: as §3
[7] = system: Echinochloa crus-galli; experiment: Herbicidal activity against Echinochloa crus-galli (barnyard grass) assessed as inhibition of seedling growth at 100 ug/mL at 28 degC; method in brief: as §1
[8] = system: Brassica rapa subsp. oleifera; experiment: Herbicidal activity against Brassica rapa subsp. oleifera assessed as inhibition of root growth at 100 ug/mL at 28 degC; method in brief: as §2
[9] = system: Pseudomonas amygdali pv. lachrymans; experiment: Fungicidal activity against Pseudomonas syringae pv. lachrymans in cucumber plant two seed leaves stage assessed as control efficacy from disease indices at 500 ug/mL at 18 to 30 degC and above 80%RH relative to control; conditions: read-out: GI; method in brief: as §3

Row | SMILES | inhibition at 10 µg/mL [1] | inhibition at 10 µg/mL [2] | inhibition of growth at 500 µg/mL [3] | inhibition of growth at 500 µg/mL [4] | inhibition of growth at 500 µg/mL [5] | inhibition of growth at 500 µg/mL [6] | inhibition at 100 µg/mL [7] | inhibition at 100 µg/mL [8] | inhibition of growth at 500 µg/mL [9]
1 | FC(F)(F)c1nn(CN2CCN(Cn3nc(C(F)(F)F)n(/N=C/c4ccccc4)c3=S)CC2)c(=S)n1/N=C/c1ccccc1 | 16.2% | 0% | 70.9% | 67.6% | 25.6% | 78.9% | 25.1% | 35.1% | 56.4%
2 | Fc1ccccc1/C=N/n1c(C(F)(F)F)nn(CN2CCN(Cn3nc(C(F)(F)F)n(/N=C/c4ccccc4F)c3=S)CC2)c1=S | 10.7% | 0% | 84.7% | 25.9% | 86.5% | 79.9% | 26.6% | 4.3% | 6.8%
3 | COc1ccc(/C=N/n2c(C(F)(F)F)nn(CN3CCN(Cn4nc(C(F)(F)F)n(/N=C/c5ccc(OC)cc5)c4=S)CC3)c2=S)cc1 | 5.5% | 0% | 44.1% | 62% | 89.7% | 84.5% | 25.5% | 29.5% | 55.6%
4 | Cc1ccc(/C=N/n2c(C(F)(F)F)nn(CN3CCN(Cn4nc(C(F)(F)F)n(/N=C/c5ccc(C)c(C)c5)c4=S)CC3)c2=S)cc1C | 1.5% | 0% | 67.4% | 32.7% | 26% | 78.7% | 28% | 27.4% | 36.7%
5 | Fc1ccccc1/C=N/n1c(C(F)(F)F)nn(CN2CCN(c3ncccn3)CC2)c1=S | 9.9% | 70.8% | 40.3% | 47.3% | 61.3% | 64.9% | 15.3% | 74.5% | 45.4%
6 | COc1ccc(/C=N/n2c(C(F)(F)F)nn(CN3CCN(c4ncccn4)CC3)c2=S)cc1 | 0% | 53.5% | 73.4% | 75.3% | 73.4% | 79.5% | 18.6% | 78.8% | 68.1%
7 | Cc1ccnc(N2CCN(Cn3nc(C(F)(F)F)n(/N=C/c4ccccc4)c3=S)CC2)n1 | 8.7% | 0% | 49.2% | 36.8% | 62.4% | 78.6% | 15.3% | 12.5% | 20.4%
8 | Cc1ccnc(N2CCN(Cn3nc(C(F)(F)F)n(/N=C/c4ccccc4F)c3=S)CC2)n1 | 0% | 0% | -5.3% | 52.2% | 57.8% | 75.5% | 8% | 24.4% | 62.3%
9 | COc1ccc(/C=N/n2c(C(F)(F)F)nn(CN3CCN(c4nccc(C)n4)CC3)c2=S)cc1 | 15.3% | 0% | 52.8% | 50.9% | 67.7% | 72.5% | 34.3% | 30.3% | 30.6%
10 | Cc1ccnc(N2CCN(Cn3nc(C(F)(F)F)n(/N=C/c4ccc(C)c(C)c4)c3=S)CC2)n1 | 0% | 0% | 38.7% | 51.9% | 70% | 69.5% | 27.8% | 11.2% | 22%
11 | Cc1ccnc(N2CCN(Cn3nc(C(F)(F)F)n(/N=C/c4ccc(Cl)cc4)c3=S)CC2)n1 | 10.2% | 0% | 71.1% | 70.3% | 61.3% | 91.2% | 96.7% | 68.6% | 21.1%
12 | Cc1ccnc(N2CCN(Cn3nc(C(F)(F)F)n(/N=C/c4ccccc4[N+](=O)[O-])c3=S)CC2)n1 | 11.5% | 0% | 73.8% | 32.8% | 44.3% | 76.8% | 33.9% | 0% | 44.5%
13 | Cc1cc(C)nc(N2CCN(Cn3nc(C(F)(F)F)n(/N=C/c4ccccc4)c3=S)CC2)n1 | 0% | 36.9% | 22.1% | 48% | 61.5% | 74.1% | 9.8% | 71.1% | 55%
14 | Cc1cc(C)nc(N2CCN(Cn3nc(C(F)(F)F)n(/N=C/c4ccccc4F)c3=S)CC2)n1 | 17.1% | 67.1% | 78.7% | 72% | 83.5% | 79.2% | 33.2% | 72.4% | 56.1%
15 | COc1ccc(/C=N/n2c(C(F)(F)F)nn(CN3CCN(c4nc(C)cc(C)n4)CC3)c2=S)cc1 | 0% | 30.6% | 83.7% | 62.6% | 87.6% | 87.3% | 29.5% | 67.7% | 50.3%
16 | Cc1cc(C)nc(N2CCN(Cn3nc(C(F)(F)F)n(/N=C/c4ccc(C)c(C)c4)c3=S)CC2)n1 | 0% | 6% | 85.9% | 48.9% | 82.9% | 67.8% | 8.7% | 20.5% | 59.5%
17 | Cc1cc(C)nc(N2CCN(Cn3nc(C(F)(F)F)n(/N=C/c4ccc(Cl)cc4)c3=S)CC2)n1 | 12.3% | 9.5% | 94.4% | 38% | 62.8% | 91.6% | 36.6% | 88.5% | 61.5%
18 | Cc1cc(C)nc(N2CCN(Cn3nc(C(F)(F)F)n(/N=C/c4ccccc4[N+](=O)[O-])c3=S)CC2)n1 | 0% | 0% | 87.8% | 39.3% | 88.4% | 77.2% | 10.2% | 11.2% | 46.5%
19 | COc1nc(C)nc(NC(=O)NS(=O)(=O)c2ccccc2Cl)n1 [CHLORSULFURON] | 8.2% | 76% | – | – | – | – | 29.9% | 80.4% | –
20 | COc1ccc(C(=CC(=O)N2CCOCC2)c2ccc(Cl)cc2)cc1OC [DIMETHOMORPH] | – | – | 95.3% | 98.4% | 98.4% | 83.8% | – | – | 14%
21 | CC(C)NC(=O)N1CC(=O)N(c2cc(Cl)cc(Cl)c2)C1=O [IPRODIONE] | – | – | 53.5% | 97.8% | 98.4% | 55.9% | – | – | 38.5%
22 | COC(=O)NC(=S)Nc1ccccc1NC(=S)NC(=O)OC [THIOPHANATE METHYL] | – | – | 78.8% | 83.4% | 100% | 68.7% | – | – | 54.2%
